Test results from PMC9494671 (ACS Omega, 2022).

Key:
[1] = system: Human colorectal carcinoma cell line (HCT-116); assay: MTT cytotoxicity assay, HCT-116; assay type: cell-based; settings: for IC50: Homo sapiens, HCT-116, 24 h, read-out: IC50 (μM) HCT-116; for cytotoxic activity, class in words, HCT-116: MTT assay
Method in brief: (§1)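 Cells grown in RPMI-1640 with 10% FBS, penicillin 100 units/mL and streptomycin 100 μg/mL at 37 °C, 5% CO2. Seeded at 1.0 × 10^4 cells/well for 48 h, then exposed to a range of test compound concentrations for 24 h, with CA-4 as positive control. MTT (5 mg/mL solution) added for 4 h, formazan dissolved in DMSO, absorbance read at 570 nm. IC50 = 50% growth inhibition, mean ± SD.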

[2] = system: Human hepatocellular carcinoma cell line (HepG2); assay: MTT cytotoxicity assay, HepG2; assay type: cell-based; settings: for IC50: Homo sapiens, HepG2, 24 h, read-out: IC50 (μM) HePG2; for cytotoxic activity, class in words, HepG2: MTT assay
Method in brief: as §1

[3] = system: Human breast adenocarcinoma cell line (MCF-7); assay: MTT cytotoxicity assay, MCF-7; assay type: cell-based; settings: for IC50: Homo sapiens, MCF7, 24 h, read-out: IC50 (μM) MCF-7
Method in brief: as §1

[4] = system: Epitheloid cervix carcinoma cell line (HeLa); assay: MTT cytotoxicity assay, HeLa; assay type: cell-based, human; settings: for IC50: Homo sapiens, 24 h, read-out: IC50 (μM) HeLa
Method in brief: as §1

tubulin = assay: In vitro tubulin polymerization inhibition assay; assay type: biochemical; settings: read-out: IC50 (μM) tubulin polymerization inhibition; 4 mg/mL tubulin, 37 °C, OD340, mean ± SD from three independent experiments
[5] = system: HepG2, HCT-116, MCF-7, and HeLa cell lines; assay: MTT cytotoxicity assay, statements over the four tested cell lines; assay type: cell-based, human; settings: all tested cell lines
Method in brief: as §1

Row | IC50 (tubulin) | SMILES | IC50 [1] | IC50 [2] | IC50 [3] | IC50 [4] | cytotoxic effect, class in words, tested cell lines [5] | cytotoxic activity, class in words, HCT-116 [1] | cytotoxic activity, class in words, HepG2 [2] | cytotoxic activity, class in words, MCF-7 ([3]; MTT assay) | cytotoxic activity, class in words, HeLa ([4]; MTT assay)
1 | – | COc1cc(-c2csc(NC(=O)CNc3ccc(Br)cc3)n2)cc(OC)c1OC [Compound 7b, 2-((4-Bromophenyl)amino)-N-(4-(3,4,5-trimethoxyphenyl)thiazol-2-yl)acetamide] | 9.35 ± 0.5 µM | 34.2 ± 1.7 µM | 44.8 ± 2.2 µM | 13.1 ± 0.7 µM | – | – | – | – | –
2 | 3.42 ± 0.21 µM | COc1cc(-c2csc(NC(=O)CNc3ccc(Br)c(C(F)(F)F)c3)n2)cc(OC)c1OC [Compound 7d, 2-((4-Bromo-3-(trifluoromethyl)phenyl)amino)-N-(4-(3,4,5-trimethoxyphenyl)thiazol-2-yl)acetamide] | 33.1 ± 1.7 µM | 28.1 ± 1.4 µM | 41.4 ± 2.1 µM | 29.8 ± 1.5 µM | – | – | – | – | –
3 | 3.91 ± 0.24 µM | COc1cc(-c2csc(NC(=O)CNN)n2)cc(OC)c1OC [Compound 8, 2-Hydrazinyl-N-(4-(3,4,5-trimethoxyphenyl)thiazol-2-yl)acetamide] | 5.32 ± 0.3 µM | 3.35 ± 0.2 µM | 8.66 ± 0.4 µM | 6.15 ± 0.3 µM | – | – | – | – | –
4 | – | COc1cc(-c2csc(NC(=O)CCl)n2)cc(OC)c1OC [Compound 4, 2-Chloro-N-(4-(3,4,5-trimethoxyphenyl)thiazol-2-yl)acetamide] | 69 ± 3.5 µM | 62.6 ± 3.1 µM | 62.9 ± 3.1 µM | 76.9 ± 3.8 µM | weak (51–100 (weak)) | – | – | – | –
5 | – | COc1cc(-c2csc(Nc3csc(N)n3)n2)cc(OC)c1OC [Compound 10, N^4-(4-(3,4,5-Trimethoxyphenyl)thiazol-2-yl)thiazole-2,4-diamine] | 55.3 ± 2.8 µM | 49.6 ± 2.5 µM | 60.6 ± 3 µM | 48 ± 2.4 µM | moderate-to-weak | – | – | – | –
6 | 3.72 ± 0.23 µM | COc1cc(-c2csc(NC(=O)CN3CCOCC3)n2)cc(OC)c1OC [Compound 6e, 2-Morpholino-N-(4-(3,4,5-trimethoxyphenyl)thiazol-2-yl)acetamide] | 18 ± 0.9 µM | 19.8 ± 1 µM | 39.1 ± 2 µM | 58.8 ± 2.9 µM | – | strong (11–20 (strong)) | strong (11–20 (strong)) | – | –
7 | – | CCN1CCN(CC(=O)Nc2nc(-c3cc(OC)c(OC)c(OC)c3)cs2)CC1 [Compound 6c, 2-(4-Ethylpiperazin-1-yl)-N-(4-(3,4,5-trimethoxyphenyl)thiazol-2-yl)acetamide] | 37.2 ± 1.9 µM | 33.9 ± 1.7 µM | 41.4 ± 2.1 µM | 48.2 ± 2.4 µM | – | – | – | – | –
8 | – | COc1cc(-c2csc(NC(=O)NCCNc3ccccc3)n2)cc(OC)c1OC [Compound 12, 1-(2-(Phenylamino)ethyl)-3-(4-(3,4,5-trimethoxyphenyl)thiazol-2-yl)urea] | 88.5 ± 4.4 µM | > 100 µM | > 100 µM | 91.8 ± 4.6 µM | – | – | – | – | –
9 | 2.38 ± 0.14 µM | COc1cc(-c2csc(NC(=O)CN/N=C3\C(=O)Nc4ccc(Cl)cc43)n2)cc(OC)c1OC [Compound 9a, (Z)-2-(2-(5-Chloro-2-oxoindolin-3-ylidene)hydrazinyl)-N-(4-(3,4,5-trimethoxyphenyl)thiazol-2-yl)acetamide] | 10.1 ± 0.5 µM | 7.32 ± 0.4 µM | 9.8 ± 0.5 µM | 10.6 ± 0.5 µM | – | – | – | – | –
10 | – | COc1cc(-c2csc(NC(=O)CNc3ccc(N4CCOCC4)cc3)n2)cc(OC)c1OC [Compound 7e, 2-((4-Morpholinophenyl)amino)-N-(4-(3,4,5-trimethoxyphenyl)thiazol-2-yl)acetamide] | 31.2 ± 1.6 µM | 25.7 ± 1.3 µM | 35 ± 1.7 µM | 41.5 ± 2.1 µM | – | – | – | – | –
11 | – | COc1cc(-c2csc(NC(=O)CNc3ccccc3)n2)cc(OC)c1OC [Compound 7a, 2-(Phenylamino)-N-(4-(3,4,5-trimethoxyphenyl)thiazol-2-yl)acetamide] | 52.5 ± 2.6 µM | 94.1 ± 4.7 µM | > 100 µM | 54.1 ± 2.7 µM | – | weak (51–100 (weak)) | weak (51–100 (weak)) | weak (51–100 (weak)) | noncytotoxic (above 100 (noncytotoxic))
12 | – | COc1cc(-c2csc(NC(=O)CNCCO)n2)cc(OC)c1OC [Compound 5a, 2-((2-Hydroxyethyl)amino)-N-(4-(3,4,5-trimethoxyphenyl)thiazol-2-yl)acetamide] | 29.4 ± 1.5 µM | 22 ± 1.1 µM | 30 ± 1.5 µM | 50.9 ± 2.5 µM | moderate (21–50 (moderate)) | – | – | – | –
